The subject of experiment [1] is Rattus norvegicus. Nature of the experiment: 50% in vivo effective dose that inhibits ACh-induced pressor response (M1) in rat assay systems after intravenous administration was reported. It counts as functional.
Experiment [2] relates to Rattus norvegicus. Nature of the experiment: 50% in vivo effective dose that inhibits Ach-induced bradycardia (M2) in rat assay systems after intravenous administration was reported. It counts as functional.
In experiment [3] the test system is Rattus norvegicus. The experiment can be described thus: 50% in vivo effective dose that inhibits ACh-induced bronchoconstriction (M3) in rat assay systems after intravenous administration was reported. It counts as functional.
Experiment [4] concerns the target T1, Muscarinic acetylcholine receptor M1 (Homo sapiens, UniProt P11229).
T1 sequence (P11229 whole entry): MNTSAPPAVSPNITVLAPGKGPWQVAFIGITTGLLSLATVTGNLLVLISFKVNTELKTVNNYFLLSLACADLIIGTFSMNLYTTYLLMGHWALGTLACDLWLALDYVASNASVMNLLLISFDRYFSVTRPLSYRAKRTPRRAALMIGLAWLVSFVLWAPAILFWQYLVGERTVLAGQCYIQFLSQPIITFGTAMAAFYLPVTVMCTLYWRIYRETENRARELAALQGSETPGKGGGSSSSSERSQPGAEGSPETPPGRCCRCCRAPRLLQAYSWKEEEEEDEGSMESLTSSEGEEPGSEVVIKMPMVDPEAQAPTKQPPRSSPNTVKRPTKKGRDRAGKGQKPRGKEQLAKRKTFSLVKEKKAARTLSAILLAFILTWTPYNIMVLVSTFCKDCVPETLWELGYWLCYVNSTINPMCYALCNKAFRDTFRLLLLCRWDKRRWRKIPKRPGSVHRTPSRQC
The experiment can be described thus: biochemical. It counts as cell-based, CHO.

In experiment [5] the target is T2, Muscarinic acetylcholine receptor M2 (Homo sapiens, UniProt P08172).
T2 sequence (P08172 whole entry): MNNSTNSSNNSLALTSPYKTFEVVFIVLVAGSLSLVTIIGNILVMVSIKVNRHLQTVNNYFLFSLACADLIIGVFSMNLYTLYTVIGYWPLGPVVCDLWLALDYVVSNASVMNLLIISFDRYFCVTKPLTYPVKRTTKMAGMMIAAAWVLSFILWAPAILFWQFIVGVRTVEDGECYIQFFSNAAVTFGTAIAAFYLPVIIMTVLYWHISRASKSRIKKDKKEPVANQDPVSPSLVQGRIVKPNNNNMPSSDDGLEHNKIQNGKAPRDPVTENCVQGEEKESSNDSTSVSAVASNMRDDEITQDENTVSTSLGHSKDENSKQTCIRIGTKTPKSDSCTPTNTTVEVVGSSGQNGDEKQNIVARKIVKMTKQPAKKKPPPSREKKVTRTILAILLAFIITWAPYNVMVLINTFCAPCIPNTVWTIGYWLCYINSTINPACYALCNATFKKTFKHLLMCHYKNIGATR
The experiment can be described thus: Binding affinity (Ki) against binding of [3H]NMS to membranes from CHO cells expressing cloned human Muscarinic acetylcholine receptor M2. It counts as cell membranes.

Experiment [6] has as its target T3, Muscarinic acetylcholine receptor M5 (Homo sapiens, UniProt P08912).
T3 sequence (P08912 whole entry): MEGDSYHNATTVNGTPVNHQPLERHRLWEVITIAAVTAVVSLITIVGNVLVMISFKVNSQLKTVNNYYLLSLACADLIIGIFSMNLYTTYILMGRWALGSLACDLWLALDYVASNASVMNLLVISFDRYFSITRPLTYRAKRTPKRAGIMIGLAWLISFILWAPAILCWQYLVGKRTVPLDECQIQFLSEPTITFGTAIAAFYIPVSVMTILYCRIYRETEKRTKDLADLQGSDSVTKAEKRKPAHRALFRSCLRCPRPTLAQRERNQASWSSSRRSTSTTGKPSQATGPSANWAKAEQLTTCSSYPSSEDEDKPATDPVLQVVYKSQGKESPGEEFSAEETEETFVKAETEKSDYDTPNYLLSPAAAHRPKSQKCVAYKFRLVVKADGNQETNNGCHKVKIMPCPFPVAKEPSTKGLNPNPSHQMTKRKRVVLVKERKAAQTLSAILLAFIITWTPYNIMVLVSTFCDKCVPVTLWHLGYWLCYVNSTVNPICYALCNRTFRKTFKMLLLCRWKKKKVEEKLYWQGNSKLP
The experiment can be described thus: Binding affinity (Ki) against binding of [3H]NMS using membranes from CHO cells expressing cloned human Muscarinic acetylcholine receptor M5. It counts as cell membranes.

Experiment [7] addresses Muscarinic acetylcholine receptor M3 (Homo sapiens, UniProt P20309). Nature of the experiment: biochemical. It counts as cell-based, CHO.
Experiment [8] concerns the target T4, Muscarinic acetylcholine receptor M4 (Homo sapiens, UniProt P08173).
T4 sequence (P08173 whole entry): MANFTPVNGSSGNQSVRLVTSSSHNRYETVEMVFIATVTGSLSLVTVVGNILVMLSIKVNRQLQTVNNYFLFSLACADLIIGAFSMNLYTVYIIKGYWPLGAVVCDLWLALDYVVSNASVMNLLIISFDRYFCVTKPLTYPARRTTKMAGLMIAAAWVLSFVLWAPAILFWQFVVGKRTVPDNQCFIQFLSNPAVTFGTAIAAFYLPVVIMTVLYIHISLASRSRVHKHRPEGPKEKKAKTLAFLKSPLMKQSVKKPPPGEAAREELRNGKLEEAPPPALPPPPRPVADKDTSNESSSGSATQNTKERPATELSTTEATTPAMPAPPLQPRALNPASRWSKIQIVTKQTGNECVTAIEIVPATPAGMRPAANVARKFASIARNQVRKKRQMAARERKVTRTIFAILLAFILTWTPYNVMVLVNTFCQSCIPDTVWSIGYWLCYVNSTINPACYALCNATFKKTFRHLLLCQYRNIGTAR
The experiment can be described thus: Binding affinity (Ki) against binding of [3H]NMS using membranes from CHO cells expressing cloned human Muscarinic acetylcholine receptor M4. It counts as cell membranes.

The species entered for experiment [9] is Homo sapiens. Nature of the experiment: Selectivity ratio (m4/m3). The method in brief: (§1)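 Binding affinities (Ki) were measured at each of the five muscarinic receptor subtypes (m1–m5), with the m3 receptor being human and expressed in CHO cells. The ratio compares the m4 or m5 Ki with the m3 Ki. Values are the mean of two or more independent assays.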

The species named for experiment [10] is Homo sapiens. Nature of the experiment: Selectivity ratio (m5/m3). The method in brief: as §1

Sequence of Muscarinic acetylcholine receptor M3 (P20309 whole entry): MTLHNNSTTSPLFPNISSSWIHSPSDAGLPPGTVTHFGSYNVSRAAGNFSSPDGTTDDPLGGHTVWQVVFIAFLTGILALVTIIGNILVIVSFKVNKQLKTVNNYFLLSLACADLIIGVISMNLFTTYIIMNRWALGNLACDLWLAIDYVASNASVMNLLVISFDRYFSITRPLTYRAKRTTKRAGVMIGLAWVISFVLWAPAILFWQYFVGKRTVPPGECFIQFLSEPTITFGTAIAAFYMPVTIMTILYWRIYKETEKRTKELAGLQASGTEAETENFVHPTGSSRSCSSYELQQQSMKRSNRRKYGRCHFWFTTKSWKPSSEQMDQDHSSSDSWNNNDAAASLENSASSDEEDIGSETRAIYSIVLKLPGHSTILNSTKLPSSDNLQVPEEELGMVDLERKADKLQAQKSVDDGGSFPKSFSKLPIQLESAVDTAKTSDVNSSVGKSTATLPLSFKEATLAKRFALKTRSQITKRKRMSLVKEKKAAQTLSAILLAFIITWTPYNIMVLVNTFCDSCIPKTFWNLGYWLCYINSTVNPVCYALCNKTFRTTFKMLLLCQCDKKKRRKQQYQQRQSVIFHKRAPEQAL

Turning to `CN1[C@@H]2CC[C@H]1C[C@@H](OC(=O)C(CO)c1ccccc1)C2` (some centres not stated) [ATROPINE], the ED50 – broadly, the dose that gives a 50% effect, or the effect in half of the subjects – with Rattus norvegicus [1] was determined as 0.016 mg/kg; in the experiment with Rattus norvegicus [2], 0.0052 mg/kg; in the experiment with Rattus norvegicus [3], 0.0043 mg/kg.
In the case of `O=C(CCNC(=O)[C@@H]1CCCN1C(=O)CC(c1ccccc1)(c1ccccc1)c1ccccc1)NC[C@H]1CCCN(CC2CCCCC2)C1`, the Ki (commonly a dissociation constant, usually derived from enzyme kinetics or from competition with a known ligand) in experiment [4] was 150 nM; in experiment [5], 12 nM; in [6], 58 nM; in experiment [7] it was 0.27 nM; in experiment [8], 11 nM. In addition, the Selectivity was 42 in the experiment filed under Homo sapiens [9] and 210 in the experiment filed under Homo sapiens [10].
Take `O=C(CNC(=O)[C@@H]1CCCN1C(=O)CC(c1ccccc1)(c1ccccc1)c1ccccc1)NC[C@H]1CCCN(CC2CCCCC2)C1`: the Ki amounted to 150 nM in experiment [4]; 13 nM in [5]; 2000 nM in experiment [6]; 2.2 nM in [7]; 43 nM in experiment [8]. Besides, the Selectivity stood at 19 in the experiment listed under Homo sapiens [9] and 890 in the experiment listed under Homo sapiens [10].
`O=C(CCNC(=O)CC(c1ccccc1)(c1ccccc1)c1ccccc1)NCCC(=O)NC[C@H]1CCCN(CC2CCCCC2)C1`: the Ki in [4] is 36 nM; in experiment [5], 44 nM; in experiment [6], 30 nM; in experiment [7] it was 0.76 nM; in [8], 31 nM. In addition, the Selectivity in the experiment listed under Homo sapiens [9] worked out at 41; in the experiment listed under Homo sapiens [10], 40.
With `O=C(CCNC(=O)CNC(=O)CC(c1ccccc1)(c1ccccc1)c1ccccc1)NC[C@H]1CCCN(CC2CCCCC2)C1`, the Ki in experiment [4] is 120 nM; in [5], 30 nM; in [6] it was 37 nM; in [7], 0.31 nM; in experiment [8], 14 nM. In addition, the ED50 in the experiment on Rattus norvegicus [1] is more than 3 mg/kg; with Rattus norvegicus [2], 1.55 mg/kg; in the experiment on Rattus norvegicus [3], 0.015 mg/kg. Besides, the Selectivity in the experiment listed under Homo sapiens [9] is 45; in the experiment filed under Homo sapiens [10] it was 120.
For `O=C(NC[C@H]1CCCN(CC2CCCCC2)C1)[C@H]1CCCN1C(=O)[C@@H]1CCCN1C(=O)CC(c1ccccc1)(c1ccccc1)c1ccccc1`, the Ki in experiment [4] worked out at 14 nM; in experiment [5] it was 0.82 nM; in experiment [6], 150 nM; in [7], 0.25 nM; in [8], 2.3 nM. The Selectivity in the experiment filed under Homo sapiens [9] was determined as 9; in the experiment listed under Homo sapiens [10] it was 580.
Take `O=C(CCCNC(=O)CC(c1ccccc1)(c1ccccc1)c1ccccc1)NCCC(=O)NCC1CCCN(CC2CCCCC2)C1` (configuration not stated): the inhibition constant (Ki) is 77 nM in [4]; 17 nM in [5]; 200 nM in [6]; 2.1 nM in [7]; 60 nM in [8]. Besides, the values for the Selectivity in the experiment listed under Homo sapiens [9] and in the experiment listed under Homo sapiens [10] were 29 and 95, respectively.
On to `O=C(CCCCCNC(=O)CC(c1ccccc1)(c1ccccc1)c1ccccc1)NC[C@H]1CCCN(CC2CCCCC2)C1`, for which the Ki in experiment [4] came out at 110 nM; in experiment [5], 72 nM; in [6] it was 210 nM; in experiment [7], 1 nM; in [8], 30 nM. In addition, the Selectivity in the experiment filed under Homo sapiens [9] worked out at 30; in the experiment filed under Homo sapiens [10], 200.
With `O=C(CCCNC(=O)CNC(=O)CC(c1ccccc1)(c1ccccc1)c1ccccc1)NCC1CCCN(CC2CCCCC2)C1` (configuration not stated), the Ki in experiment [4] was determined as 300 nM; in experiment [5], 270 nM; in experiment [6], 1100 nM; in [7], 3.3 nM; in experiment [8] it was 74 nM. Also, the Selectivity worked out at 22 in the experiment filed under Homo sapiens [9] and 320 in the experiment filed under Homo sapiens [10].

These data come from ChEMBL document CHEMBL1135983, “Cyclohexylmethylpiperidinyltriphenylpropioamide: a selective muscarinic M(3) antagonist discriminating against the other receptor subtypes” (J Med Chem, 2002).
